From ChEMBL document CHEMBL4689842, “EUbOPEN Chemogenomics Library wave 1” (2021)

Test system: HEK-293T
Experiment: Multiplex assay against HEK293T;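 on Population Tubulin-Different-Phenotype (%): share of the cells with healthy nuclei that show this phenotype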
Assay type: toxicity, cell-based
Conditions: human
Method in brief: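 Per cents of healthy-nucleus cells form the tubulin, mitochondrial-mass and membrane-permeability phenotype values. Live cells were stained at seeding with Hoechst33342, BioTracker Green Microtubule Cytoskeleton Dye, MitoTracker Red and Annexin V Alexa Fluor 680. After compound addition they were imaged on a CQ1 microscope at 37°C and 5% CO2, and CellPathfinder machine-learning gating split them into Hoechst high-intensity objects or normal cells, normal cells into healthy, pyknosed or fragmented nuclei, and pyknosed cells into mitotic or apoptotic.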

[1] = 12 h, 1 µM, compound concentration 1 uM, replicate 1
[2] = 12 h, 1 µM, compound concentration 1 uM, replicate 2
[3] = 12 h, 10 µM, compound concentration 10 uM, replicate 1
[4] = 12 h, 10 µM, compound concentration 10 uM, replicate 2
[5] = 24 h, 1 µM, compound concentration 1 uM, replicate 1
[6] = 24 h, 1 µM, compound concentration 1 uM, replicate 2
[7] = 24 h, 10 µM, compound concentration 10 uM, replicate 1
[8] = 24 h, 10 µM, compound concentration 10 uM, replicate 2
[9] = 48 h, 1 µM, compound concentration 1 uM, replicate 1
[10] = 48 h, 1 µM, compound concentration 1 uM, replicate 2
[11] = 48 h, 10 µM, compound concentration 10 uM, replicate 1
[12] = 48 h, 10 µM, compound concentration 10 uM, replicate 2

## COc1ccccc1CN[C@H]1C2CCN(CC2)[C@H]1C(c1ccccc1)c1ccccc1 [CP-96345]
[1]
  Population Apoptotic (%): 61%
  Population Fragmented Nuclei (%): 12%
  Population Healthy Nuclei (%): 37%
  Population Hoechst High Intensity Objects (%): 13%
  Population Membrane Permeable-Phenotype (%): 0%
  Population Mitochondria Different-Phenotype (%): 90%
  Population Mitotic Cells (%): 38%
  Population Normal (%): 86%
  Population Pyknosed Nuclei (%): 50%
  Population Tubulin-Different-Phenotype (%): 80%
  Total Cell Count: 250
[2]
  Population Apoptotic (%): 8%
  Population Fragmented Nuclei (%): 3%
  Population Healthy Nuclei (%): 54%
  Population Hoechst High Intensity Objects (%): 3%
  Population Membrane Permeable-Phenotype (%): 10%
  Population Mitochondria Different-Phenotype (%): 17%
  Population Mitotic Cells (%): 91%
  Population Normal (%): 96%
  Population Pyknosed Nuclei (%): 42%
  Population Tubulin-Different-Phenotype (%): 21%
  Total Cell Count: 244
[3]
  Population Apoptotic (%): 79%
  Population Fragmented Nuclei (%): 9%
  Population Healthy Nuclei (%): 27%
  Population Hoechst High Intensity Objects (%): 13%
  Population Membrane Permeable-Phenotype (%): 2%
  Population Mitochondria Different-Phenotype (%): 100%
  Population Mitotic Cells (%): 20%
  Population Normal (%): 86%
  Population Pyknosed Nuclei (%): 63%
  Population Tubulin-Different-Phenotype (%): 97%
  Total Cell Count: 296
[4]
  Population Apoptotic (%): 25%
  Population Fragmented Nuclei (%): 2%
  Population Healthy Nuclei (%): 36%
  Population Hoechst High Intensity Objects (%): 4%
  Population Membrane Permeable-Phenotype (%): 6%
  Population Mitochondria Different-Phenotype (%): 77%
  Population Mitotic Cells (%): 74%
  Population Normal (%): 95%
  Population Pyknosed Nuclei (%): 60%
  Population Tubulin-Different-Phenotype (%): 74%
  Total Cell Count: 179
[5]
  Population Apoptotic (%): 56%
  Population Fragmented Nuclei (%): 11%
  Population Healthy Nuclei (%): 45%
  Population Hoechst High Intensity Objects (%): 16%
  Population Membrane Permeable-Phenotype (%): 6%
  Population Mitochondria Different-Phenotype (%): 87%
  Population Mitotic Cells (%): 43%
  Population Normal (%): 83%
  Population Pyknosed Nuclei (%): 43%
  Population Tubulin-Different-Phenotype (%): 67%
  Total Cell Count: 253
[6]
  Population Apoptotic (%): 10%
  Population Fragmented Nuclei (%): 2%
  Population Healthy Nuclei (%): 67%
  Population Hoechst High Intensity Objects (%): 3%
  Population Membrane Permeable-Phenotype (%): 5%
  Population Mitochondria Different-Phenotype (%): 14%
  Population Mitotic Cells (%): 89%
  Population Normal (%): 97%
  Population Pyknosed Nuclei (%): 30%
  Population Tubulin-Different-Phenotype (%): 20%
  Total Cell Count: 333
[7]
  Population Apoptotic (%): 81%
  Population Fragmented Nuclei (%): 13%
  Population Healthy Nuclei (%): 39%
  Population Hoechst High Intensity Objects (%): 11%
  Population Membrane Permeable-Phenotype (%): 0%
  Population Mitochondria Different-Phenotype (%): 100%
  Population Mitotic Cells (%): 18%
  Population Normal (%): 88%
  Population Pyknosed Nuclei (%): 47%
  Population Tubulin-Different-Phenotype (%): 99%
  Total Cell Count: 298
[8]
  Population Apoptotic (%): 26%
  Population Fragmented Nuclei (%): 5%
  Population Healthy Nuclei (%): 44%
  Population Hoechst High Intensity Objects (%): 2%
  Population Membrane Permeable-Phenotype (%): 4%
  Population Mitochondria Different-Phenotype (%): 75%
  Population Mitotic Cells (%): 73%
  Population Normal (%): 97%
  Population Pyknosed Nuclei (%): 50%
  Population Tubulin-Different-Phenotype (%): 72%
  Total Cell Count: 218
[9]
  Population Apoptotic (%): 48%
  Population Fragmented Nuclei (%): 15%
  Population Healthy Nuclei (%): 48%
  Population Hoechst High Intensity Objects (%): 14%
  Population Membrane Permeable-Phenotype (%): 4%
  Population Mitochondria Different-Phenotype (%): 57%
  Population Mitotic Cells (%): 51%
  Population Normal (%): 85%
  Population Pyknosed Nuclei (%): 36%
  Population Tubulin-Different-Phenotype (%): 58%
  Total Cell Count: 334
[10]
  Population Apoptotic (%): 8%
  Population Fragmented Nuclei (%): 3%
  Population Healthy Nuclei (%): 86%
  Population Hoechst High Intensity Objects (%): 2%
  Population Membrane Permeable-Phenotype (%): 6%
  Population Mitochondria Different-Phenotype (%): 4%
  Population Mitotic Cells (%): 91%
  Population Normal (%): 97%
  Population Pyknosed Nuclei (%): 9%
  Population Tubulin-Different-Phenotype (%): 13%
  Total Cell Count: 612
[11]
  Population Apoptotic (%): 79%
  Population Fragmented Nuclei (%): 16%
  Population Healthy Nuclei (%): 55%
  Population Hoechst High Intensity Objects (%): 13%
  Population Membrane Permeable-Phenotype (%): 0%
  Population Mitochondria Different-Phenotype (%): 98%
  Population Mitotic Cells (%): 20%
  Population Normal (%): 86%
  Population Pyknosed Nuclei (%): 28%
  Population Tubulin-Different-Phenotype (%): 94%
  Total Cell Count: 327
[12]
  Population Apoptotic (%): 39%
  Population Fragmented Nuclei (%): 3%
  Population Healthy Nuclei (%): 71%
  Population Hoechst High Intensity Objects (%): 2%
  Population Membrane Permeable-Phenotype (%): 4%
  Population Mitochondria Different-Phenotype (%): 39%
  Population Mitotic Cells (%): 60%
  Population Normal (%): 97%
  Population Pyknosed Nuclei (%): 25%
  Population Tubulin-Different-Phenotype (%): 63%
  Total Cell Count: 330

## CC(C)(C)NC[C@H](O)COc1nsnc1N1CCOCC1 [TIMOLOL]
[1]
  Population Apoptotic (%): 47%
  Population Fragmented Nuclei (%): 10%
  Population Healthy Nuclei (%): 39%
  Population Hoechst High Intensity Objects (%): 14%
  Population Membrane Permeable-Phenotype (%): 4%
  Population Mitochondria Different-Phenotype (%): 77%
  Population Mitotic Cells (%): 52%
  Population Normal (%): 85%
  Population Pyknosed Nuclei (%): 50%
  Population Tubulin-Different-Phenotype (%): 36%
  Total Cell Count: 281
[2]
  Population Apoptotic (%): 12%
  Population Fragmented Nuclei (%): 5%
  Population Healthy Nuclei (%): 48%
  Population Hoechst High Intensity Objects (%): 3%
  Population Membrane Permeable-Phenotype (%): 8%
  Population Mitochondria Different-Phenotype (%): 19%
  Population Mitotic Cells (%): 87%
  Population Normal (%): 96%
  Population Pyknosed Nuclei (%): 45%
  Population Tubulin-Different-Phenotype (%): 22%
  Total Cell Count: 280
[3]
  Population Apoptotic (%): 55%
  Population Fragmented Nuclei (%): 9%
  Population Healthy Nuclei (%): 40%
  Population Hoechst High Intensity Objects (%): 13%
  Population Membrane Permeable-Phenotype (%): 2%
  Population Mitochondria Different-Phenotype (%): 87%
  Population Mitotic Cells (%): 44%
  Population Normal (%): 86%
  Population Pyknosed Nuclei (%): 49%
  Population Tubulin-Different-Phenotype (%): 53%
  Total Cell Count: 293
[4]
  Population Apoptotic (%): 8%
  Population Fragmented Nuclei (%): 3%
  Population Healthy Nuclei (%): 50%
  Population Hoechst High Intensity Objects (%): 3%
  Population Membrane Permeable-Phenotype (%): 4%
  Population Mitochondria Different-Phenotype (%): 23%
  Population Mitotic Cells (%): 91%
  Population Normal (%): 96%
  Population Pyknosed Nuclei (%): 46%
  Population Tubulin-Different-Phenotype (%): 17%
  Total Cell Count: 261
[5]
  Population Apoptotic (%): 49%
  Population Fragmented Nuclei (%): 8%
  Population Healthy Nuclei (%): 43%
  Population Hoechst High Intensity Objects (%): 12%
  Population Membrane Permeable-Phenotype (%): 1%
  Population Mitochondria Different-Phenotype (%): 58%
  Population Mitotic Cells (%): 50%
  Population Normal (%): 87%
  Population Pyknosed Nuclei (%): 47%
  Population Tubulin-Different-Phenotype (%): 41%
  Total Cell Count: 293
[6]
  Population Apoptotic (%): 8%
  Population Fragmented Nuclei (%): 7%
  Population Healthy Nuclei (%): 67%
  Population Hoechst High Intensity Objects (%): 1%
  Population Membrane Permeable-Phenotype (%): 11%
  Population Mitochondria Different-Phenotype (%): 12%
  Population Mitotic Cells (%): 91%
  Population Normal (%): 98%
  Population Pyknosed Nuclei (%): 24%
  Population Tubulin-Different-Phenotype (%): 30%
  Total Cell Count: 363
[7]
  Population Apoptotic (%): 44%
  Population Fragmented Nuclei (%): 6%
  Population Healthy Nuclei (%): 57%
  Population Hoechst High Intensity Objects (%): 12%
  Population Membrane Permeable-Phenotype (%): 2%
  Population Mitochondria Different-Phenotype (%): 70%
  Population Mitotic Cells (%): 55%
  Population Normal (%): 87%
  Population Pyknosed Nuclei (%): 35%
  Population Tubulin-Different-Phenotype (%): 40%
  Total Cell Count: 360
[8]
  Population Apoptotic (%): 8%
  Population Fragmented Nuclei (%): 3%
  Population Healthy Nuclei (%): 71%
  Population Hoechst High Intensity Objects (%): 3%
  Population Membrane Permeable-Phenotype (%): 4%
  Population Mitochondria Different-Phenotype (%): 17%
  Population Mitotic Cells (%): 91%
  Population Normal (%): 96%
  Population Pyknosed Nuclei (%): 24%
  Population Tubulin-Different-Phenotype (%): 18%
  Total Cell Count: 355
[9]
  Population Apoptotic (%): 52%
  Population Fragmented Nuclei (%): 18%
  Population Healthy Nuclei (%): 46%
  Population Hoechst High Intensity Objects (%): 10%
  Population Membrane Permeable-Phenotype (%): 6%
  Population Mitochondria Different-Phenotype (%): 23%
  Population Mitotic Cells (%): 47%
  Population Normal (%): 89%
  Population Pyknosed Nuclei (%): 34%
  Population Tubulin-Different-Phenotype (%): 33%
  Total Cell Count: 373
[10]
  Population Apoptotic (%): 16%
  Population Fragmented Nuclei (%): 5%
  Population Healthy Nuclei (%): 82%
  Population Hoechst High Intensity Objects (%): 2%
  Population Mitochondria Different-Phenotype (%): 3%
  Population Mitotic Cells (%): 83%
  Population Normal (%): 97%
  Population Pyknosed Nuclei (%): 12%
  Population Tubulin-Different-Phenotype (%): 25%
  Total Cell Count: 733
[11]
  Population Apoptotic (%): 42%
  Population Fragmented Nuclei (%): 12%
  Population Healthy Nuclei (%): 65%
  Population Hoechst High Intensity Objects (%): 5%
  Population Membrane Permeable-Phenotype (%): 0%
  Population Mitochondria Different-Phenotype (%): 23%
  Population Mitotic Cells (%): 57%
  Population Normal (%): 94%
  Population Pyknosed Nuclei (%): 22%
  Population Tubulin-Different-Phenotype (%): 20%
  Total Cell Count: 545
[12]
  Population Apoptotic (%): 6%
  Population Fragmented Nuclei (%): 7%
  Population Healthy Nuclei (%): 85%
  Population Hoechst High Intensity Objects (%): 2%
  Population Membrane Permeable-Phenotype (%): 2%
  Population Mitochondria Different-Phenotype (%): 4%
  Population Mitotic Cells (%): 93%
  Population Normal (%): 97%
  Population Pyknosed Nuclei (%): 7%
  Population Tubulin-Different-Phenotype (%): 17%
  Total Cell Count: 660
